This note sets out measurements from ChEMBL document CHEMBL1138070, “Inhibitors of HCV NS5B polymerase: synthesis and structure-activity relationships of N-alkyl-4-hydroxyquinolon-3-yl-benzothiadiazine sulfamides” (Bioorg Med Chem Lett, 2006).

Assay [1] has as its target T1, RNA-directed RNA polymerase (Hepacivirus hominis, UniProt O39930). In words: Inhibition of HCV 1a NS5B RNA polymerase.
Assay [2] concerns the target T1, RNA-directed RNA polymerase. In words: Inhibition of HCV 1b NS5B RNA polymerase. Further details: species or system Hepatitis C virus subtype 1b.
The subject of assay [3] is Hepatitis C virus. In words: Inhibition of HCV 1b replication in presence of 5% fetal calf serum. It counts as functional, organism-based, Hepatitis C virus subtype 1b. In outline:
(§1)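 Genotype 1b HCV replicon cell culture assay. The medium held 5% fetal calf serum […] and 40% human serum […]. EC50 is the mean of at least two independent determinations, standard deviation ±10%.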

In assay [4] the test system is Hepatitis C virus. In words: Inhibition of HCV 1b replication in presence of 40% human serum. It counts as functional, organism-based, Hepatitis C virus subtype 1b. In outline:
as §1

T1 sequence (O39930 whole entry): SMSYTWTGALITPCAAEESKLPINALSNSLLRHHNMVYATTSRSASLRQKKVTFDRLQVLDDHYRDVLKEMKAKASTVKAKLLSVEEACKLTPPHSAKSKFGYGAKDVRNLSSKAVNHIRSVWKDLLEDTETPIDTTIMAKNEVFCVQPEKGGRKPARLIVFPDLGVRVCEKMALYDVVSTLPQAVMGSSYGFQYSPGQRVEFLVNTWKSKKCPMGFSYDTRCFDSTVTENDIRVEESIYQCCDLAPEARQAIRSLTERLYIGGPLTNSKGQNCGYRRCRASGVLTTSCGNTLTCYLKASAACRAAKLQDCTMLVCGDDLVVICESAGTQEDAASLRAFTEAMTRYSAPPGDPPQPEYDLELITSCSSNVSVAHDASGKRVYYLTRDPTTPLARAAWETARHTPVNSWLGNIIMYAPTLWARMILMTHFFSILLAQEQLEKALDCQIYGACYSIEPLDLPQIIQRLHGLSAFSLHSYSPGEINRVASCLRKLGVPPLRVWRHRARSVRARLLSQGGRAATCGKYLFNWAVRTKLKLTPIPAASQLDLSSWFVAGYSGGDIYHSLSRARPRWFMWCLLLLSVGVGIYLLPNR

As usually defined, the IC50 is the point on the concentration scale where inhibition reaches its midpoint. Lower therefore signals greater potency. Regarding `C=CCOC(=O)NS(=O)(=O)Nc1ccc2c(c1)S(=O)(=O)N=C(c1c(O)c3cccnc3n(CCC(C)C)c1=O)N2`, half-maximal inhibition in assay [1] (IC50) required 88 nM. That is a double-digit nanomolar value.
In assay [1], `CC(C)CCn1c(=O)c(C2=Nc3ccc(NS(=O)(=O)NCCC(N)=O)cc3S(=O)(=O)N2)c(O)c2cccnc21` yielded an IC50 of 20 nM. Compared with the last compound, the IC50 is about 4.4-fold lower.
In the case of `CC(C)CCn1c(=O)c(C2=Nc3ccc(NS(=O)(=O)NCCO)cc3S(=O)(=O)N2)c(O)c2cccnc21`, 107 nM corresponded to half-maximal inhibition in assay [1] (IC50). This IC50 is about 5.3-fold higher than that of the compound before.
What is called EC50 is the concentration giving half of the maximal effect. Consider `CC(C)CCn1c(=O)c(C2=Nc3ccc(NS(=O)(=O)NCCc4ccccc4)cc3S(=O)(=O)N2)c(O)c2cccnc21`, for which the figures for the IC50 in assay [1] and in assay [2] were 18 nM and 37 nM, respectively. Also, the EC50 in the assay with Hepatitis C virus [3] came out at 1270 nM.
`CC(C)CCn1c(=O)c(C2=NS(=O)(=O)c3cc(NS(=O)(=O)N(C)C(=O)OCc4ccccc4)ccc3N2)c(O)c2cccnc21` displayed an IC50 in assay [1] of 121 nM.
In assay [1], `COC(=O)c1ccc(NS(=O)(=O)Nc2ccc3c(c2)S(=O)(=O)N=C(c2c(O)c4cccnc4n(CCC(C)C)c2=O)N3)cc1` registered an IC50 of 48 nM.
In turn, `CNC(=O)c1ccc(NS(=O)(=O)Nc2ccc3c(c2)S(=O)(=O)N=C(c2c(O)c4cccnc4n(CCC(C)C)c2=O)N3)cc1` registered an IC50 in assay [1] of 43 nM. This IC50 and that of the compound before are within 1.5-fold of each other.
On the same count and under the same terms, with `CC(C)CCn1c(=O)c(C2=NS(=O)(=O)c3cc(NS(=O)(=O)Nc4cccc(C(=O)NCC(N)=O)c4)ccc3N2)c(O)c2cccnc21` the figure was 43 nM; with `COc1ccc(CNS(=O)(=O)Nc2ccc3c(c2)S(=O)(=O)N=C(c2c(O)c4cccnc4n(CCC(C)C)c2=O)N3)cc1`, 10 nM.
On the same count and under the same terms, with `CC(C)CCn1c(=O)c(C2=Nc3ccc(NS(=O)(=O)NC(=O)OCCOCc4ccccc4)cc3S(=O)(=O)N2)c(O)c2cccnc21` the figure was 96 nM.
On to `CNS(=O)(=O)Nc1ccc2c(c1)S(=O)(=O)NC(c1c(O)c3ccccc3n(NC3CCC3)c1=O)=N2`, for which, in assay [1], the midpoint of inhibition, the IC50, lay at 8.7 nM. For the same compound, the 50% effective concentration (EC50) was 11 nM in the assay with Hepatitis C virus [3] and 420 nM with Hepatitis C virus [4].
Regarding `CC(C)CCn1c(=O)c(C2=Nc3ccc(NS(=O)(=O)NC4CCCC4)cc3S(=O)(=O)N2)c(O)c2cccnc21`, in assay [1], it took 39 nM to reach half-maximal inhibition (IC50). In other words, the double-digit nanomolar range.
In assay [1], `COCCOC(=O)NS(=O)(=O)Nc1ccc2c(c1)S(=O)(=O)NC(c1c(O)c3cccnc3n(CCC(C)C)c1=O)=N2` came in with an IC50 of 87 nM.
In turn, `CC(C)CCn1c(=O)c(C2=Nc3ccc(NS(=O)(=O)NC(=O)OCCN)cc3S(=O)(=O)N2)c(O)c2cccnc21` showed an IC50 in assay [1] of 21 nM. Against the preceding compound, the IC50 is about 4.1-fold lower.
Take `CCOC(=O)COC(=O)NS(=O)(=O)Nc1ccc2c(c1)S(=O)(=O)NC(c1c(O)c3cccnc3n(CCC(C)C)c1=O)=N2`: in assay [1], it took 61 nM to reach half-maximal inhibition (IC50).
On to `CC(C)CCn1c(=O)c(C2=Nc3ccc(NS(=O)(=O)NC(=O)OCCC#N)cc3S(=O)(=O)N2)c(O)c2cccnc21`, for which the values for the IC50 in assay [1] and in assay [2] were 35 nM and 6.7 nM, respectively. Also, in the assay on Hepatitis C virus [3], the EC50 was 98 nM.
Take `CCOC(=O)c1cccc(NS(=O)(=O)Nc2ccc3c(c2)S(=O)(=O)NC(c2c(O)c4cccnc4n(CCC(C)C)c2=O)=N3)c1`: the IC50 in assay [1] stood at 132 nM.
The compound `CC(C)CCn1c(=O)c(C2=Nc3ccc(NS(=O)(=O)NC(=O)OCCCl)cc3S(=O)(=O)N2)c(O)c2cccnc21` displayed an IC50 in assay [1] of 189 nM.
The same measure, in the same setting: next, `CC(C)CCn1c(=O)c(C2=Nc3ccc(NS(=O)(=O)NC4CCNCC4)cc3S(=O)(=O)N2)c(O)c2cccnc21`: 32 nM; `COC(=O)NS(=O)(=O)Nc1ccc2c(c1)S(=O)(=O)N=C(c1c(O)c3cccnc3n(CCC(C)C)c1=O)N2`: 63 nM.
For `CC(C)CCn1c(=O)c(C2=NS(=O)(=O)c3cc(NS(=O)(=O)NCc4ccccc4)ccc3N2)c(O)c2cccnc21`, the IC50 came out at 5.5 nM in assay [1] and 44 nM in assay [2]. The EC50 in the assay with Hepatitis C virus [3] came out at 398 nM.
As to `COC(=O)c1ccccc1NS(=O)(=O)Nc1ccc2c(c1)S(=O)(=O)NC(c1c(O)c3cccnc3n(CCC(C)C)c1=O)=N2`, half-maximal inhibition in assay [1] (IC50) was put at 129 nM.
The same measure, in the same setting: with `CC(C)CCn1c(=O)c(C2=NS(=O)(=O)c3cc(NS(=O)(=O)Nc4cccc(C(N)=O)c4)ccc3N2)c(O)c2cccnc21` the figure was 43 nM.
For `NS(=O)(=O)Nc1ccc2c(c1)S(=O)(=O)NC(c1c(O)c3ccccc3n(NC3CCC3)c1=O)=N2`, the IC50 in assay [1] turned out to be 5.2 nM; in assay [2] it was 0.4 nM. The EC50 in the assay on Hepatitis C virus [3] came to 3 nM; in the assay with Hepatitis C virus [4] it was 81 nM.
In turn, `CC(C)CCn1c(=O)c(C2=Nc3ccc(NS(=O)(=O)Nc4ccccc4)cc3S(=O)(=O)N2)c(O)c2cccnc21` registered an IC50 in assay [1] of 41 nM.
Same read-out and setting: next, `CC(C)CCn1c(=O)c(C2=Nc3ccc(NS(=O)(=O)Nc4cccc(C(=O)O)c4)cc3S(=O)(=O)N2)c(O)c2cccnc21`: 115 nM; `CC(C)CCn1c(=O)c(C2=Nc3ccc(NS(=O)(=O)NN4CCCC4)cc3S(=O)(=O)N2)c(O)c2cccnc21`: 27 nM; `CC(C)CCn1c(=O)c(C2=NS(=O)(=O)c3cc(NS(=O)(=O)Nc4ccc(C(=O)O)cc4)ccc3N2)c(O)c2cccnc21`: 20 nM.
Regarding `CC(C)CCn1c(=O)c(C2=NS(=O)(=O)c3cc(NS(N)(=O)=O)ccc3N2)c(O)c2cccnc21`, the IC50 stood at 9 nM in assay [1] and 2.8 nM in assay [2]. Further, the EC50 with Hepatitis C virus [3] turned out to be 17 nM.
Take `CC(C)CCn1c(=O)c(C2=NS(=O)(=O)c3cc(NS(C)(=O)=O)ccc3N2)c(O)c2cccnc21`: the figures for the half-inhibitory concentration (IC50) in assay [1] and in assay [2] were 2.4 nM and 6 nM, respectively.
On to `CNS(=O)(=O)Nc1ccc2c(c1)S(=O)(=O)NC(c1c(O)c3cccnc3n(CCC(C)C)c1=O)=N2`, for which, in assay [1], the IC50 worked out at 14 nM.
Same read-out and setting: with `COc1ccccc1CNS(=O)(=O)Nc1ccc2c(c1)S(=O)(=O)NC(c1c(O)c3cccnc3n(CCC(C)C)c1=O)=N2` the figure was 57 nM.
Still for that read-out and setting: next, `CC(C)CCn1c(=O)c(C2=Nc3ccc(NS(=O)(=O)NCc4cccc([N+](=O)[O-])c4)cc3S(=O)(=O)N2)c(O)c2cccnc21`: 13 nM; `CC(C)CCn1c(=O)c(C2=Nc3ccc(NS(=O)(=O)Nc4ccc(C(N)=O)cc4)cc3S(=O)(=O)N2)c(O)c2cccnc21`: 18 nM.
Consider `CC(C)CCn1c(=O)c(C2=Nc3ccc(NS(=O)(=O)NCCN)cc3S(=O)(=O)N2)c(O)c2cccnc21`, for which the IC50 in assay [1] was 10 nM.
On the same count and under the same terms, next, `CC(C)CCn1c(=O)c(C2=Nc3ccc(NS(=O)(=O)NC4CCCCC4)cc3S(=O)(=O)N2)c(O)c2cccnc21`: 67 nM; `CC(C)CCn1c(=O)c(C2=Nc3ccc(NS(=O)(=O)NC(=O)OCc4ccccc4)cc3S(=O)(=O)N2)c(O)c2cccnc21`: 58 nM; `COc1cccc(CNS(=O)(=O)Nc2ccc3c(c2)S(=O)(=O)NC(c2c(O)c4cccnc4n(CCC(C)C)c2=O)=N3)c1`: 15 nM.
The compound `C#CCOC(=O)NS(=O)(=O)Nc1ccc2c(c1)S(=O)(=O)N=C(c1c(O)c3cccnc3n(CCC(C)C)c1=O)N2` showed an IC50 in assay [1] of 72 nM.
Same read-out and setting: next, `CC(C)CCn1c(=O)c(C2=Nc3ccc(NS(=O)(=O)NC(=O)OCC(=O)O)cc3S(=O)(=O)N2)c(O)c2cccnc21`: 50 nM.
